Experimental data gathered from unrelated publications.
Compare with care: the assays were run in different laboratories.
RPS6KA3: Ribosomal protein S6 kinase alpha-3 (RPS6KA3, Homo sapiens, UniProt P51812)
RPS6KA3 C-terminal kinase domain: Ribosomal protein S6 kinase alpha-3, C-terminal kinase domain (RPS6KA3, Homo sapiens, UniProt P51812)
RPS6KA3 N-terminal kinase domain: Ribosomal protein S6 kinase alpha-3, N-terminal kinase domain (RPS6KA3, Homo sapiens, UniProt P51812)

Structure (SMILES) | target | assay | conditions | measurement | result
Cc1sc(C(=O)NC2COC2)cc1-n1cc(NC(=O)Nc2c(F)cccc2Cl)cn1 | RPS6KA3 | enzyme activity, inhibitor | 10 µM | remaining activity | 73%
O=C1NC(=O)c2cc(Nc3ccc(F)cc3)c(Nc3ccc(F)cc3)cc21 | RPS6KA3 | cell-free assay | 0.5 µM | remaining signal | 118%
CN(C)C1CCN(CC#Cc2nn(C3CCCC3)c3nc(NCc4ccccc4)ncc23)C1 (centres unmarked) | RPS6KA3 | enzyme activity, inhibitor, FRET | 10 µM | inhibition | 15%
Cc1cnc(NC2CCOCC2)nc1-n1cnc(C(=O)NC(CN)c2cc(F)cc(Cl)c2)c1 (centres unmarked) | RPS6KA3 | enzyme activity, inhibitor, radiometric | 1 µM | remaining activity | 21%
Cn1cncc1C1=CN(c2ncnc3[nH]cnc23)CCS1 | RPS6KA3 | enzyme activity, inhibitor, radiometric | 2 µM | inhibition | 66%
CC1CCCN1c1nccc(-c2cnn3ncccc23)n1 (centres unmarked) | RPS6KA3 C-terminal kinase domain | binding, competition with immobilised ligand | 1 µM | remaining binding | 100%
CCN(CC)CCNC(=O)c1c(C)[nH]c(/C=C2\C(=O)Nc3ccc(F)cc32)c1C | RPS6KA3 | cell-free assay | 0.5 µM | remaining signal | 35.5%
CNC(=O)c1cc(Oc2ccc(NC(=O)Nc3ccc(Cl)c(C(F)(F)F)c3)cc2)ccn1 | RPS6KA3 | enzyme activity, inhibitor | 10 µM | inhibition | 46%
CN(C)C(=O)Cn1cc(-c2nc([C@@](C)(c3ccc(-c4cnc(N)nc4)cc3)C3CC3)no2)cn1 | RPS6KA3 N-terminal kinase domain | cell-free assay, competition with immobilised ligand | 1 µM | remaining binding | 83%
O=C(Nc1cnn(-c2csc(C(=O)NC3COC3)c2)c1)Nc1c(F)cccc1Cl | RPS6KA3 | enzyme activity, inhibitor | 5 µM | remaining activity | 79.9%
COc1ccnn2ncc(-c3ccnc(N(C)C)n3)c12 | RPS6KA3 C-terminal kinase domain | binding, competition with immobilised ligand | 1 µM | remaining binding | 100%
CC/C(=N\NC(=O)C(C)Nc1ccccc1)c1ccc(O)c(C)c1O (centres unmarked) | RPS6KA3 | enzyme activity, inhibitor | 0.1 µM | inhibition | 45.7%
CCCCNc1ncc2c(-c3ccc(F)cc3)nn(C[C@H]3CC[C@H](N)CC3)c2n1 | RPS6KA3 N-terminal kinase domain | target engagement in cells, inhibitor, chemoproteomics | 20 mM | inhibition | 32.6%
Cc1ccc(C(=O)Nc2ccc(CN3CCN(C)CC3)c(C(F)(F)F)c2)cc1C#Cc1cnc2cccnn12 | RPS6KA3 | enzyme activity, inhibitor | 23.5 nM | activity vs control | 82%
FC(F)c1nc2ccccc2n1-c1nc(N2CCOCC2)nc(N2CCOCC2)n1 | RPS6KA3 | enzyme activity, inhibitor | 10 µM | remaining activity | 83%
C[C@H](NC(=O)c1cnc2n1[C@](C)(Cc1ccc(C#N)cc1)C(=O)N2c1cc(Cl)c(F)c(Cl)c1)C(=O)NC1(c2ccccn2)CC1 | RPS6KA3 C-terminal kinase domain | cell-free assay, competition with immobilised ligand | 1 µM | remaining binding | 100%
CC(C)(C)c1nc(-c2cccc(NS(=O)(=O)c3c(F)cccc3F)c2F)c(-c2ccnc(N)n2)s1 | RPS6KA3 | enzyme activity, inhibitor, radiometric | 1 µM | remaining activity | 77%
CCN(CC)c1ccc(C2=NNC(=O)CC2C)cc1[N+](=O)[O-] (centres unmarked) | RPS6KA3 | enzyme activity, inhibitor | 10 µM | remaining activity | 100%
COc1cc(/C=C/C(=O)CC(=O)/C=C/c2ccc(O)c(OC)c2)ccc1O | RPS6KA3 | enzyme activity, inhibitor | 1 µM | activity vs control | 66%
CN(c1nccc(-c2cnn3ncccc23)n1)C1CC1 | RPS6KA3 C-terminal kinase domain | binding, competition with immobilised ligand | 1 µM | remaining binding | 100%
CCCS(=O)(=O)Nc1ccc(F)c(C(=O)c2c[nH]c3ncc(-c4ccc(Cl)cc4)cc23)c1F | RPS6KA3 | enzyme activity, inhibitor | 1 µM | inhibition | < 10%

Structure (SMILES) | target | assay | conditions | measurement | result
C[C@@H]1CCN(c2nccc(-c3cnn4ncccc34)n2)C1 | RPS6KA3 N-terminal kinase domain | binding, competition with immobilised ligand | 1 µM | remaining binding | 74%
COc1cc2ncnc(Nc3ccc(Oc4ccccc4)cc3C)c2cc1OC | RPS6KA3 | enzyme activity, inhibitor | 1 µM | inhibition | -8%
O=C(NC[C@@H]1[C@H]2CN(C(=O)OCc3cc(C(F)(F)F)cc(C(F)(F)F)c3)C[C@@H]12)c1ccc2[nH]nnc2c1 | RPS6KA3 N-terminal kinase domain | cell-free assay, competition with immobilised ligand | 1 µM | remaining binding | 94%
Nc1nc(Nc2ccccc2)sc1C(=O)c1c(F)cccc1F | RPS6KA3 | enzyme activity, inhibitor | 10 µM | remaining activity | 38%
COc1cc(Nc2c(C#N)cnc3cc(OCCCN4CCN(C)CC4)c(OC)cc23)c(Cl)cc1Cl | RPS6KA3 | cell-free assay | 0.5 µM | remaining signal | 80.1%
C[C@H](c1ccc(F)cc1)N(Cc1cccc(C(=O)O)c1)C(=O)c1cnc2ccccc2c1 | RPS6KA3 C-terminal kinase domain | cell-free assay, competition with immobilised ligand | 1 µM | remaining binding | 89%
Cc1ccc(Nc2nccc(N(C)c3ccc4c(C)n(C)nc4c3)n2)cc1S(N)(=O)=O | RPS6KA3 | enzyme activity, inhibitor | 10 µM | inhibition | 56%
COc1cc(Cl)c(C(=O)N[C@@H](CN[C@H]2CC[C@@H](N)CC2)Cc2ccc(C#N)cc2)cc1-c1ccc(CN[C@H](C)c2ccc(C)cc2)o1 | RPS6KA3 | enzyme activity, inhibitor | 1 µM | remaining activity | 72%
N[C@@H]1CCN(c2nccc(-c3cnn4ncccc34)n2)C1 | RPS6KA3 N-terminal kinase domain | binding, competition with immobilised ligand | 1 µM | remaining binding | 100%
Nc1ncnc2occ(-c3ccc(NC(=O)Nc4cc(C(F)(F)F)ccc4F)cc3)c12 | RPS6KA3 C-terminal kinase domain | cell-free assay, inhibitor | 20 µM | remaining signal | 100%
CNc1cccc2cc(C(=O)Nc3ccc(C(=O)O)cc3)c(=O)[nH]c12 | RPS6KA3 | enzyme activity, inhibitor | 10 µM | inhibition | 2.2%
FC(F)(F)Oc1cccc(-c2cnc3ccc(-c4ccncc4)nn23)c1 | RPS6KA3 | enzyme activity, inhibitor, radiometric | 5 µM | activity vs control | 98%
CCCOc1ccc([C@H]2[C@H](C(=O)O)[C@@H](c3ccc4c(c3)OCO4)CN2CC(=O)Nc2c(CC)cccc2CC)cc1 | RPS6KA3 C-terminal kinase domain | cell-free assay, competition with immobilised ligand | 1 µM | remaining binding | 73%
c1ccc(CNc2nc(N3CCOc4ccccc43)nc3c2CCCC3)cc1 | RPS6KA3 N-terminal kinase domain | target engagement in cells, inhibitor, chemoproteomics | 20 mM | inhibition | 3.3%
CCOCCn1cc(C(=O)Nc2ccc(-n3nc(-c4cccnc4)cc3C(F)(F)F)cn2)ccc1=O | RPS6KA3 C-terminal kinase domain | cell-free assay, competition with immobilised ligand | 1 µM | remaining binding | 87%
COc1cc(Nc2cnc(C#N)c(O[C@H](C)CN(C)C)n2)ncc1-c1cnn(C)c1 | RPS6KA3 | enzyme activity, inhibitor, radiometric | 1 µM | remaining activity | 9%
O=C(NCc1ncc(C(F)(F)F)cc1Cl)c1ccc2c(c1)C1(CCS(=O)(=O)CC1)[C@@H](C1CC1)N2S(=O)(=O)c1ccc(F)cc1 | RPS6KA3 C-terminal kinase domain | cell-free assay, competition with immobilised ligand | 1 µM | remaining binding | 82%
CN(CCCC(F)(F)F)c1nccc(-c2cnn3ncccc23)n1 | RPS6KA3 N-terminal kinase domain | binding, competition with immobilised ligand | 1 µM | remaining binding | 100%
O=C1Nc2ccc(Cl)cc2C1=Cc1cc(Cl)c(O)c(Cl)c1 | RPS6KA3 | cell-free assay | 0.5 µM | remaining signal | 96%
COc1ccc2c(c1)O[C@H](c1ccc(OC)c(OC)c1)C[C@@H]2NC(=O)C1(c2ccc3c(c2)OC(F)(F)O3)CC1 | RPS6KA3 C-terminal kinase domain | cell-free assay, competition with immobilised ligand | 1 µM | remaining binding | 93%
